# Reference: ChEMBL document CHEMBL4017495, “Identification and Characterization of the First Selective Y4 Receptor Positive Allosteric Modulator” (J Med Chem, 2017)
# The source made the active and inactive calls. The rule behind the calls is not given here.
# Assays:
# [1] = biological target: T1, Neuropeptide Y receptor type 4 (Homo sapiens, UniProt P50391)
# [2] = biological target: T1, Neuropeptide Y receptor type 4; remark: listed apart in the source
# [3] = biological target: T1, Neuropeptide Y receptor type 4; experiment: Positive allosteric modulation of human C-terminal eYFP-fused human NY4 receptor expressed in African green monkey COS7 cells co-expressing delta6Galphaqi4-myr assessed as potentiation of pancreatic polypeptide-mediated Ca2+ flux treated at 20 secs post baseline detection followed by addition of pancreatic polypeptide after 140 secs by Fluo2-AM fluorescent dye based-assay; type: functional, cell-based
# Method in brief: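 COS7 cells stably co-expressing Y4R-eYFP and Δ6Gαqi4-myr were seeded overnight. They were loaded with 2.4 μM Fluo2-AM in HBSS/20 mM HEPES/[…] for 60 min at 37 °C, then kept in assay buffer. Fluorescence was read at ex 485/em 525 nm. Compound was added after a 20 s baseline and peptide at 140 s. Response was taken as x-fold over basal, normalized to the DMSO control, and fitted to an operational model of allosterism. Duplicates, at least three independent runs.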
# [4] = biological target: Neuropeptide Y receptor type 4 (Mus musculus) (UniProt Q61041); experiment: Positive allosteric modulation of NY4 receptor in mouse descending colon mucosa assessed as increase in mucosal antisecretory response to pancreatic polypeptide at 30 uM preincubated for 5 mins followed by pancreatic polypeptide addition after 20 mins
# Chain of Neuropeptide Y receptor type 4 (Mus musculus) (Q61041 whole entry): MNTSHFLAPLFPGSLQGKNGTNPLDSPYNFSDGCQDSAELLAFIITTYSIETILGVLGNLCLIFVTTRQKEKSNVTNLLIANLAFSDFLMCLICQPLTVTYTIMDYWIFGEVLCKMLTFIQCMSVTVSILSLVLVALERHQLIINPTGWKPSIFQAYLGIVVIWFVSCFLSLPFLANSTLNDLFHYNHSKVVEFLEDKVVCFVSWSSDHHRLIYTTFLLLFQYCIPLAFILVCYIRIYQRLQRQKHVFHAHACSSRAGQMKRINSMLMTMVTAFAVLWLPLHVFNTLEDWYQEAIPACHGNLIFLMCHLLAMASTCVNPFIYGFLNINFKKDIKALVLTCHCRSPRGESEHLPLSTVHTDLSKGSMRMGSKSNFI
# Method in brief: (§1)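 Mouse descending colon mucosa was mounted in Ussing chambers (0.14 cm2 exposed) in oxygenated Krebs–Henseleit at 37 °C, voltage-clamped at 0 mV, with Isc recorded continuously. After a stable basal Isc (20–30 min), basolateral pretreatment was 30 μM compound or DMSO vehicle (0.3%) for 5 min. VIP (10 nM) was given for 5–10 min, then single rat PP additions (3, 10 or 30 nM). PYY (10 nM) followed 20 min later.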
# [5] = biological target: T1, Neuropeptide Y receptor type 4; conditions: HEK293, 30 uM
# [6] = biological target: T1, Neuropeptide Y receptor type 4; remark: listed apart in the source
# [7] = biological target: T1, Neuropeptide Y receptor type 4; remark: listed apart in the source
# [8] = biological target: T1, Neuropeptide Y receptor type 4; conditions: 30 uM
# [9] = biological target: T1, Neuropeptide Y receptor type 4; remark: listed apart in the source
# [10] = biological target: T1, Neuropeptide Y receptor type 4; remark: listed apart in the source
# [11] = biological target: T1, Neuropeptide Y receptor type 4; conditions: HEK293, 30 uM; remark: listed apart in the source
# [12] = biological target: Neuropeptide Y receptor type 4 (Mus musculus) (UniProt Q61041); experiment: Agonist activity at NY4 receptor in mouse descending colon mucosa assessed as increase in mucosal antisecretory response at 30 uM incubated for 5 mins
# Method in brief: as §1
# [13] = biological target: T2, Neuropeptide Y receptor type 1/2 (Mus musculus) (UniProt Q04573+P97295); experiment: Positive allosteric modulation of NY1/2 receptor in mouse descending colon mucosa assessed as increase in mucosal antisecretory response to peptide YY at 30 uM preincubated for 5 mins followed by pancreatic polypeptide addition after 20 mins
# T2 sequence (P97295 whole entry, looked up): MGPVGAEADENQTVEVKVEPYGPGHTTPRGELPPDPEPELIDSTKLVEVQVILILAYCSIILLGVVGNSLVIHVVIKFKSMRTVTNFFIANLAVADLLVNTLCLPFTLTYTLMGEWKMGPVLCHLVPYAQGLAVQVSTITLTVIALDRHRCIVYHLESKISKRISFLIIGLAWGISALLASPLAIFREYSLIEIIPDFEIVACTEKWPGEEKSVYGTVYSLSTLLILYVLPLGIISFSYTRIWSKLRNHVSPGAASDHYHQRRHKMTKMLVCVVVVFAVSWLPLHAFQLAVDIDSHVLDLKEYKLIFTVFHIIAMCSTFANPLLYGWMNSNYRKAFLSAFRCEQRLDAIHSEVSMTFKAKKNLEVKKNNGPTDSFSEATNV
# T2 sequence (Q04573 whole entry, looked up): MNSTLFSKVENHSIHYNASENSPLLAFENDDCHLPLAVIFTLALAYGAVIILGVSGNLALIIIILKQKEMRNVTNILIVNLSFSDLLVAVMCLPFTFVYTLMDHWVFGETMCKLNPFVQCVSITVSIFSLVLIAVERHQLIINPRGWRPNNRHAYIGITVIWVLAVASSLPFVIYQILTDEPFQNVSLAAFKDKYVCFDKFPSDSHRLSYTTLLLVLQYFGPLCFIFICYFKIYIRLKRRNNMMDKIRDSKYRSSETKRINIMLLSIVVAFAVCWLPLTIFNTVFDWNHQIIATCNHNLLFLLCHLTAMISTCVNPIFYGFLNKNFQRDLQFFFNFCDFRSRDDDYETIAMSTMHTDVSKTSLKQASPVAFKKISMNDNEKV
# Method in brief: as §1
# [14] = biological target: T1, Neuropeptide Y receptor type 4; remark: listed apart in the source
# [15] = biological target: T1, Neuropeptide Y receptor type 4; conditions: 30 uM; remark: listed apart in the source
# [16] = biological target: T1, Neuropeptide Y receptor type 4; remark: listed apart in the source
# [17] = biological target: T1, Neuropeptide Y receptor type 4; conditions: HEK293, 30 uM; remark: listed apart in the source
# [18] = biological target: T2, Neuropeptide Y receptor type 1/2 (Mus musculus); experiment: Positive allosteric modulation of NY1/2 receptor in mouse descending colon mucosa assessed as increase in mucosal antisecretory response to vasoactive intestinal polypeptide at 30 uM preincubated for 5 mins followed by pancreatic polypeptide addition after 20 mins
# Method in brief: as §1
# [19] = biological target: T1, Neuropeptide Y receptor type 4; conditions: 30 uM; remark: listed apart in the source
# [20] = biological target: T1, Neuropeptide Y receptor type 4; remark: listed apart in the source
# T1 sequence (P50391 whole entry): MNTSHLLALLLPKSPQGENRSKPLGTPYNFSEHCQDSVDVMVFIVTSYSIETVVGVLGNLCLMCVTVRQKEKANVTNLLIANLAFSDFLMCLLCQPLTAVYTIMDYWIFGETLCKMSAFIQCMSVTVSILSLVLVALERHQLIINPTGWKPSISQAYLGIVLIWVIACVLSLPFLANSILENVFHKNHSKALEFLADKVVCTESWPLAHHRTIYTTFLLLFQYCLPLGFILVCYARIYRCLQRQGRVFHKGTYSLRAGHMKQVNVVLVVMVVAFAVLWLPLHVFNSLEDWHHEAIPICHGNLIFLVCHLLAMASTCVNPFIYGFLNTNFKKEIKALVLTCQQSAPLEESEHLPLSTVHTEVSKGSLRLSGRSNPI
smiles,measurement,setting,value
CC(C)(C)c1ccc(OC2CCCCC2O)cc1 (stereo not given),log(activity),[1],0.36
same,pKb,[2],4.4
same,EC50,[3],5.1 µM
same,Activity,[4],Active
same,Emax,[5],118%
same,log(activity),[6],0.41
same,pKb,[7],4.4
same,Emax,[8],94%
same,pKb,[9],4.4
same,log(activity),[10],0.9
same,Emax,[11],145%
same,Activity,[12],inactive
same,Activity,[13],inactive
same,log(activity),[14],0.46
same,Emax,[15],89%
same,log(activity),[16],0.3
same,Emax,[17],144%
same,Activity,[18],inactive
same,Emax,[19],95%
same,log(activity),[20],0.79
